Counter-ions that a name gives are not always drawn.
Columns and labels:
[1] = test system: L929 cells (TNF-α-induced necroptosis); experiment: Necroptosis induction and inhibition assay in L929; format: cell-based, mouse; conditions: for EC50: Mus musculus, L929, read-out: EC50^L929 against TNF-α-induced necroptosis, mouse TNF-α (20 ng/mL) and zVAD (10 μM), CCK-8
[2] = test system: HT29 cells (TNF-α-induced necroptosis); experiment: Necroptosis induction and inhibition assay in HT29; format: cell-based, human; conditions: for EC50: Homo sapiens, HT-29, read-out: EC50^HT29 against TNF-α-induced necroptosis, zVAD (20 μM), human TNF-α (40 ng/mL), Smac mimetic SM-164 (100 nM), CCK-8
RIPK3-RIPK1 interaction = RIPK3-RIPK1 interaction (Mus musculus, UniProt Q9QZL0); experiment: RIPK1 immunoprecipitation; format: cell-based; conditions: L929, 10 µM, 5 hours
Chain of RIPK3-RIPK1 interaction (Q9QZL0 whole entry): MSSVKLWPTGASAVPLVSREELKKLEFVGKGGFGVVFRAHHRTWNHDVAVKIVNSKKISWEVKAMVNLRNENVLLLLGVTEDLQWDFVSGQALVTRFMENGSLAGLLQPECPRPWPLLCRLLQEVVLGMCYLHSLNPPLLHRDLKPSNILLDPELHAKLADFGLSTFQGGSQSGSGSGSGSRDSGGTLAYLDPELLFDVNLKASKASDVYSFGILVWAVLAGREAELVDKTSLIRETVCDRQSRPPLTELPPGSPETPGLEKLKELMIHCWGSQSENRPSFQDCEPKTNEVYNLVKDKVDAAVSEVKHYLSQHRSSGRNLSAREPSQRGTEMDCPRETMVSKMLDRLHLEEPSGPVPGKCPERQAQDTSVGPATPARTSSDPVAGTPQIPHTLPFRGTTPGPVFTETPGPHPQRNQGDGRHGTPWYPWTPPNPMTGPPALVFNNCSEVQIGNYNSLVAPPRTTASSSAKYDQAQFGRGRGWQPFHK
Outline: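 Lysates were cleared at 17,000 g for 15 min at 4 °C, and an input sample was kept. Lysate was incubated with anti-RIPK1 antibody on protein A/G magnetic beads for 2 h at 4 °C. Co-precipitated RIPK3 was detected by Western blot. Normalized quantification came from three independent experiments.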

L929^RIPK3-/- cells = experiment: Cell viability assay with or without zVAD, L929 RIPK3 knockout; format: cell-based, mouse
Outline: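 L929 cells were grown in MEM with 10% FBS. RIPK3 was knocked out by CRISPR/Cas9 (sgRNA against mouse RIPK3), and knockout was confirmed by sequencing and immunoblot. Knockout lines with or without re-expressed RIPK3 K51A or K51A/R69H were seeded at 10,000–20,000 cells/well and left to attach for 24 h. Cells were exposed to test compound alone or with zVAD for 18–20 h. Viability was read by CCK-8 (1–2 h, 37 °C, A450). Three experiments in triplicate; CC50 by nonlinear regression.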

[3] = test system: RIPK3 and MLKL phosphorylation in HT29 cells; experiment: Western blot of RIPK3 and MLKL phosphorylation, HT29; format: cell-based, human; conditions: HT29, inhibitors at 3 and 10 µM, necroptosis induced for 3 hours
Outline: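 HT29 cells were grown in 12-well plates to about 80% confluency and given test compound or DMSO with zVAD (20 μM) for 1-2 h. Necroptosis was then induced with human TNF-α (40 ng/mL) plus SM-164 (100 nM) for 3 h. Cells were washed three times in cold PBS and lysed for 10 min at room temperature in RIPA buffer with protease and phosphatase inhibitors and SDS loading buffer. Phospho-RIPK3 and phospho-MLKL were immunoblotted after 10% SDS-PAGE and PVDF transfer.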

[4] = test system: caspase 3 activity in L929 cell lysates; experiment: Caspase 3 activity in L929 cell lysates; format: cell-based, mouse
Outline: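 L929 cells were cultured 12 h in 12-well plates, then exposed to test compound or DMSO for 0, 1, 2, 3 or 4 h. Protein was measured by BCA. Lysate was incubated with Ac-DEVD-pNA overnight at 37 °C and read at A405 minus blank. Three experiments, each in triplicate.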

[5] = test system: RIPK3 and MLKL phosphorylation in L929 cells; experiment: Western blot of RIPK3 and MLKL phosphorylation, L929; format: cell-based, mouse; conditions: L929, inhibitors at 3 and 10 µM, necroptosis induced for 3 hours
Outline: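 L929 cells were grown in 6-well plates to about 80% confluency and given test compound or DMSO with zVAD (10 μM) for 1-2 h. Mouse TNF-α (20 ng/mL) was then added for 3 h. Cells were washed three times in cold PBS and lysed in 10 mM Tris-HCl pH 8.0, 1% SDS, 1 mM orthovanadate with protease and phosphatase inhibitors. Lysates were boiled for 10 min and stored at -80 °C. Phospho-RIPK3 and phospho-MLKL were immunoblotted after 10% SDS-PAGE and PVDF transfer.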

[6] = test system: caspase 3 and caspase 8 cleavage in L929 cells; experiment: Western blot of caspase 3 and caspase 8 cleavage in L929 cells; format: cell-based, mouse; conditions: L929, 3 hours
Outline: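 L929 cells in 12-well plates at about 80% confluency were exposed for 3 h to test compound, DMSO or medium, each with 10 µM zVAD. Cells were lysed at room temperature in a Triton X-100/Tris-based 1× SDS sample buffer and boiled 10 min. Proteins were run on 15% SDS-PAGE and blotted to PVDF. Membranes were blocked in 5% milk and probed for caspase 3 and caspase 8 cleavage overnight at 4 °C. Three independent experiments.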

[7] = molecular target: panel of 379 human kinases (Homo sapiens, UniProt Q13882); experiment: Selectivity profiling, Eurofins KinaseProfiler; format: biochemical; conditions: read-out: inhibition rate against breast tumor kinase (BRK)
Chain of panel of 379 human kinases (Homo sapiens, UniProt Q13882) (Q13882 whole entry): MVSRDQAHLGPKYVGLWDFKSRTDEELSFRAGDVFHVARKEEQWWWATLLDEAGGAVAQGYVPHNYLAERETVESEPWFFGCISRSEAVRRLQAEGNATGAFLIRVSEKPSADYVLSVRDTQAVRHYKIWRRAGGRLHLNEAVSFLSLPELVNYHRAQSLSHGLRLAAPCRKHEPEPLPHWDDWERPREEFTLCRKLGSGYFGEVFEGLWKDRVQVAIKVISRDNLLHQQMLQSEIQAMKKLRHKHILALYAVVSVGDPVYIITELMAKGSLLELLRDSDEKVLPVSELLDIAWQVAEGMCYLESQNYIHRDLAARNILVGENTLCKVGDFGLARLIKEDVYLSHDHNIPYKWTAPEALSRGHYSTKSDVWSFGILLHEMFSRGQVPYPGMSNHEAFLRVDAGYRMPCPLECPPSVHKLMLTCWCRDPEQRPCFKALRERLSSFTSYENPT

[8] = molecular target: panel of 379 human kinases (Homo sapiens, UniProt O43353); experiment: Selectivity profiling, Eurofins KinaseProfiler; format: biochemical; conditions: read-out: inhibition rate against RIPK2
Chain of panel of 379 human kinases (Homo sapiens, UniProt O43353) (O43353 whole entry): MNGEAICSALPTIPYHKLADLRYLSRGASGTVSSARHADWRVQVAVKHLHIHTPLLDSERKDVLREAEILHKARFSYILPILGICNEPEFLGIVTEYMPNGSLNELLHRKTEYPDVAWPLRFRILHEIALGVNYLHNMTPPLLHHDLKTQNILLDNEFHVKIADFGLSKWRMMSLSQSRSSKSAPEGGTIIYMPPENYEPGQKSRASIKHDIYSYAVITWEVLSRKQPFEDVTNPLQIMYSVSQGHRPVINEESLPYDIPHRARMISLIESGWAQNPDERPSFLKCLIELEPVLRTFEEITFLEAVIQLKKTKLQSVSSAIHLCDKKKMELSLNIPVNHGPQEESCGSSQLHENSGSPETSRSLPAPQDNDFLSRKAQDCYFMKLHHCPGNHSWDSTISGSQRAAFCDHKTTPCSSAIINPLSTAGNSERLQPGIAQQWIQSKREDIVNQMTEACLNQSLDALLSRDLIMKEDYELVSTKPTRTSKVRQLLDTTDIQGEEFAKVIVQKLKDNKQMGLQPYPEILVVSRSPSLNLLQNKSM

[9] = test system: panel of 379 human kinases; experiment: Selectivity profiling, Eurofins KinaseProfiler; format: biochemical; conditions: 379 kinases
BRK kinase domain = BRK kinase domain (Homo sapiens, UniProt Q13882, C433T); experiment: ADP-Glo kinase assay, BRK; format: biochemical
Chain of BRK kinase domain (Q13882 185-446 C433T): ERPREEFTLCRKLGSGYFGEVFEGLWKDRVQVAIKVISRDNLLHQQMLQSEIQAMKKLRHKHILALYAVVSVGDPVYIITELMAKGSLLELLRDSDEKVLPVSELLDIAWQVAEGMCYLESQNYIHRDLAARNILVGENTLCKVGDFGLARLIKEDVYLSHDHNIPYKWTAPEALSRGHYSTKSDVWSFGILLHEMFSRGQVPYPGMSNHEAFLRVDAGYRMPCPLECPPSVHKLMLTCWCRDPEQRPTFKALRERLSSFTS
Outline: (§1)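 Human kinase domains were expressed in Sf-9 cells from baculovirus and purified by Ni-NTA then size exclusion: BRK 185-446 (C433T, C-terminal 6×His) and RIPK2 1-310 (C-terminal 10×His). Each was preincubated with test compound or DMSO in 40 mM Tris pH 7.5, 20 mM MgCl2, 0.1 mg/mL BSA. ATP was added to 20 µM final for 1 h at room temperature, and ADP was read by ADP-Glo luminescence.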

RIPK2 = RIPK2 (Homo sapiens, UniProt O43353); experiment: ADP-Glo kinase assay, RIPK2; format: biochemical
Chain of RIPK2 (O43353 1-310): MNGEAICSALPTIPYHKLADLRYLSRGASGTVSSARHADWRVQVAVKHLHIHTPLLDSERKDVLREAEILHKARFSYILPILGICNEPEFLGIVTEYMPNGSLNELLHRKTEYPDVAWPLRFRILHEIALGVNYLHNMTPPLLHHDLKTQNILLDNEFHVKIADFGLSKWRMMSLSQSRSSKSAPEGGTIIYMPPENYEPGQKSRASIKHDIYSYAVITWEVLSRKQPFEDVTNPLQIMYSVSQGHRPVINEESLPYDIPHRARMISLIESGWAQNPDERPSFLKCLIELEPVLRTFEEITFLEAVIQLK
Outline: as §1

L929 cells = experiment: Cell viability assay with or without zVAD; format: cell-based, mouse; conditions: for on-target apoptosis in cells (in words): L929, murine cells

For `CC[C@H](C)c1nc2cc(Nc3ccnc4ccc(S(=O)(=O)C(C)C)cc34)ccc2s1` [LK01001, (S)-2-(sec-butyl)-N-(6-(isopropylsulfonyl)quinolin-4-yl)benzo[d]thiazol-5-amine hydrochloride], the EC50 [1] was 7000 nM and the EC50 [2] was 4100 nM.
`CC[C@@H](C)c1nc2cc(Nc3ccnc4ccc(S(=O)(=O)C(C)C)cc34)ccc2s1.Cl` [LK01002, (R)-2-(sec-butyl)-N-(6-(isopropylsulfonyl)quinolin-4-yl)benzo[d]thiazol-5-amine hydrochloride] was tested, and the EC50 [1] was 4800 nM, the EC50 [2] was 2000 nM and the “interaction between RIPK3 and RIPK1 (co-immunoprecipitation)” value (“interaction between RIPK3 and RIPK1” below) (RIPK3-RIPK1 interaction) was “neither increase the interaction of RIPK3 with RIPK1”. For the same molecule, the “change of CC50 between L929 and L929^RIPK3-/- cells” value (L929^RIPK3-/- cells) was “remain largely unchanged”, the “RIPK3 and MLKL phosphorylation induced by TNF-α (Western blot)” value (“RIPK3 and MLKL phosphorylation induced” for short) [3] was “effectively inhibit RIPK3 and MLKL phosphorylation” and the “concentration at which caspase 3 is activated” value [4] was over 50 µM. The “RIPK3 and MLKL phosphorylation induced” value [5] was “effectively inhibit RIPK3 and MLKL phosphorylation” and the “activation of the apoptotic pathway: cleavage of caspase 8 and caspase 3 (Western blot)” value (“activation of the apoptotic pathway” below) [6] was “nor activate the apoptotic pathway”.
`CC(C)S(=O)(=O)c1ccc2nccc(Nc3ccc4sc(C5CCCC5)nc4c3)c2c1.Cl` [LK01003, 2-cyclopentyl-N-(6-(isopropylsulfonyl)quinolin-4-yl)benzo[d]thiazol-5-amine hydrochloride] was tested, and the EC50 [1] was 3700 nM, the EC50 [2] was 850 nM and the inhibition at 1 µM [7] was over 65%. The inhibition at 1 µM [8] was over 65%, the “S (35) score” value ([9]; 1 μM) was “approximately 0.005” and the “S (35) score” value ([9]; 10 μM) was “approximately 0.03”. For the same molecule, the “number of kinases with over 65% inhibition rate” value ([9]; 10 μM) was 12 kinases, the “interaction between RIPK3 and RIPK1” value (RIPK3-RIPK1 interaction) was “neither increase the interaction of RIPK3 with RIPK1” and the IC50 (BRK kinase domain) was 248 nM. The “selectivity index (SI), BRK over RIPK3” value (BRK kinase domain) was 124, the “change of CC50 between L929 and L929^RIPK3-/- cells” value (L929^RIPK3-/- cells) was “remain largely unchanged” and the “RIPK3 and MLKL phosphorylation induced” value [3] was “effectively inhibit RIPK3 and MLKL phosphorylation”. The “concentration at which caspase 3 is activated” value [4] was over 50 µM, the “RIPK3 and MLKL phosphorylation induced” value [5] was “effectively inhibit RIPK3 and MLKL phosphorylation” and the “activation of the apoptotic pathway” value [6] was “nor activate the apoptotic pathway”. For the same molecule, the IC50 (RIPK2) was 48 nM and the “selectivity index (SI), RIPK2 over RIPK3” value (RIPK2) was 24.
In the case of `CCC(C)c1nc2cc(-c3nn(C(C)(C)C)c4ncnc(N)c34)ccc2s1` (stereo not shown) [LK01004, 1-(tert-butyl)-3-(2-(sec-butyl)benzo[d]thiazol-5-yl)-1H-pyrazolo[3,4-d]pyrimidin-4-amine], the EC50 [1] is reported as 3000 nM, the “concentration at which cleavage of caspases 8 and 3 is seen (Western blot)” value (shortened to “concentration at which cleavage”) [6] is reported as over 100 µM and the “RIPK3-independent cell killing (off-target toxicity)” value (L929 cells; L929) is reported as “still exhibit a substantial portion of RIPK3-independent cell killing”. The “change of CC50 in the presence or absence of zVAD” value (shortened to “change of CC50 … of zVAD”) (L929 cells; L929) was “do not change significantly in the presence or absence of zVAD” and the “on-target apoptosis in cells (in words)” value (L929 cells) was “do not induce on-target apoptosis”.
For `CC(C)(C)n1nc(-c2ccc3sc(C4CCCC4)nc3c2)c2c(N)ncnc21` [LK01005, 1-(tert-butyl)-3-(2-cyclopentylbenzo[d]thiazol-5-yl)-1H-pyrazolo[3,4-d]pyrimidin-4-amine], the EC50 [1] was 2100 nM, the “concentration at which cleavage” value [6] was over 100 µM and the “RIPK3-independent cell killing (off-target toxicity)” value (L929 cells; L929) was “still exhibit a substantial portion of RIPK3-independent cell killing”. For the same molecule, the “change of CC50 … of zVAD” value (L929 cells; L929) was “do not change significantly in the presence or absence of zVAD” and the “on-target apoptosis in cells (in words)” value (L929 cells) was “do not induce on-target apoptosis”.
`Cl.O=S1(=O)C=C(C2CC2)c2cc3nccc(Nc4ccc5sc(C6CCCC6)nc5c4)c3cc21` [LK01033, 8-((2-cyclopentylbenzo[d]thiazol-5-yl)amino)-3-cyclopropylthieno[2,3-g]quinoline 1,1-dioxide hydrochloride] was tested, and the EC50 [1] was 390 nM, the EC50 [2] was 110 nM and the “concentration at which cleavage” value [6] was over 10 µM. For the same molecule, the “change of CC50 … of zVAD” value (L929 cells; L929) was “does not change significantly in the presence or absence of zVAD”.
For `CC(C)S(=O)(=O)c1cc2c(Nc3ccc4sc(C5CCCC5)nc4c3)ccnc2cc1OCCO` [LK01045, 2-((4-((2-cyclopentylbenzo[d]thiazol-5-yl)amino)-6-(isopropylsulfonyl)quinolin-7-yl)oxy)ethan-1-ol], the “stronger potency compared to GSK'872 (EC50, L929)” value ([1]; L929 necroptosis) was “approximately 6 fold”, the “stronger potency compared to LK01003 (EC50, L929)” value ([1]; L929 necroptosis) was “approximately 6 fold” and the EC50 [1] was 610 nM. For the same molecule, the “stronger potency compared to GSK'872 (EC50, HT29)” value ([2]; HT29 necroptosis) was about 49 fold, the “stronger potency compared to LK01003 (EC50, HT29)” value ([2]; HT29 necroptosis) was about 5 fold and the EC50 [2] was 160 nM. For the same molecule, the “interaction between RIPK3 and RIPK1” value (RIPK3-RIPK1 interaction) was “neither increase the interaction of RIPK3 with RIPK1”, the “change of CC50 between L929 and L929^RIPK3-/- cells” value (L929^RIPK3-/- cells) was “remain largely unchanged” and the “RIPK3 and MLKL phosphorylation induced” value [3] was “effectively inhibits RIPK3 and MLKL phosphorylation”. For the same molecule, the “concentration at which caspase 3 is activated” value [4] was over 50 µM, the “RIPK3 and MLKL phosphorylation induced” value [5] was “effectively inhibits RIPK3 and MLKL phosphorylation” and the “activation of the apoptotic pathway” value [6] was “nor activate the apoptotic pathway”.
With `N#Cc1c(Oc2ccc(F)c(NC(=O)Cc3cccc(C(F)(F)F)c3)c2)ccc2nc(NC(=O)C3CC3)sc12` [TAK-632, N-(7-Cyano-6-(4-fluoro-3-(2-(3-(trifluoromethyl)phenyl)acetamido)phenoxy)benzo[d]thiazol-2-yl)cyclopropanecarboxamide, reference compound] the “concentration at which cleavage” value [6] was over 100 µM.
In the case of `Cl.O=S1(=O)C=C(C2CC2)c2cc3nccc(Nc4ccc5scnc5c4)c3cc21` [Zharp-99, 8-(benzo[d]thiazol-5-ylamino)-3-cyclopropylthieno[2,3-g]quinoline 1,1-dioxide hydrochloride, reference compound], the EC50 [1] is reported as 70 nM, the EC50 [2] is reported as 220 nM and the “concentration at which cleavage” value [6] is reported as 0.1 µM. The “difference of CC50 in the presence or absence of zVAD” value (L929 cells; L929) was ~ 36 fold.

From publication PMC12062462 (Nature Communications, 2025)
